From ChEMBL document CHEMBL1138034, “Structural studies on bioactive compounds. 40.(1) Synthesis and biological properties of fluoro-, methoxyl-, and amino-substituted 3-phenyl-4H-1-benzopyran-4-ones and a comparison of their antitumor activities with the activities of related 2-phenylbenzothiazoles” (J Med Chem, 2006)
Activity calls are given as the source filed them. The calls are words filed in the database; no cut-off is given here.

How the values were obtained:
[1] = test system: Panel NCI-60 (60 carcinoma cell lines); test: Antiproliferative activity against human NCI60 cell line; assay type: functional
MCF7 = test: Antiproliferative activity against human MCF7 cell line; assay type: functional
Method in brief: (§1)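 Cells kept in RPMI 1640 with 2 mM L-glutamine and 10% fetal calf serum, 37 °C, 5% CO₂, passaged twice weekly. 5 × 10³ cells/well allowed 24 h to adhere, then exposed 72 h to compound at final 0.1 nM–100 µM (n = 8). MTT read-out: MTT 400 µg/mL for 4 h at 37 °C, formazan dissolved in DMSO/glycine buffer pH 10.5, absorbance 550 nm; GI50 derived.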

HCT-116 = test: Antiproliferative activity against human HCT116 cell line; assay type: functional; method in brief: as §1
HT-29 = test: Antiproliferative activity against human HT29 cell line; assay type: functional; method in brief: as §1
MDA-MB-468 [2] = test: Antiproliferative activity against human MDA-MB-468 cell line; assay type: functional; method in brief: as §1
MDA-MB-468 [3] = test: Antiproliferative activity against human MDA-MB-468 cell line in presence of 10 nM TBDD; assay type: functional
Method in brief: (§2)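 MDA-MB-468 cells, 5 × 10³/well, allowed 24 h to adhere, then co-exposed 72 h to isoflavone (final 0.1 nM–100 µM, n = 8) plus TBDD at final 10 nM (n = 4). Viability measured by MTT (400 µg/mL, 4 h, 37 °C), formazan dissolved in DMSO/glycine pH 10.5, absorbance 550 nm.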

MDA-MB-468 [4] = test: Cytotoxicity against human MDA-MB-468 cell line at 3 uM in presence of TBDD; assay type: functional, cell-based; method in brief: as §2
Cytochrome P450 1A1 = target: T1, Cytochrome P450 1A1 (Homo sapiens, UniProt P04798); test: Inhibition of CYP1A1 by EROD assay; assay type: ADME
T1 sequence (P04798 whole entry): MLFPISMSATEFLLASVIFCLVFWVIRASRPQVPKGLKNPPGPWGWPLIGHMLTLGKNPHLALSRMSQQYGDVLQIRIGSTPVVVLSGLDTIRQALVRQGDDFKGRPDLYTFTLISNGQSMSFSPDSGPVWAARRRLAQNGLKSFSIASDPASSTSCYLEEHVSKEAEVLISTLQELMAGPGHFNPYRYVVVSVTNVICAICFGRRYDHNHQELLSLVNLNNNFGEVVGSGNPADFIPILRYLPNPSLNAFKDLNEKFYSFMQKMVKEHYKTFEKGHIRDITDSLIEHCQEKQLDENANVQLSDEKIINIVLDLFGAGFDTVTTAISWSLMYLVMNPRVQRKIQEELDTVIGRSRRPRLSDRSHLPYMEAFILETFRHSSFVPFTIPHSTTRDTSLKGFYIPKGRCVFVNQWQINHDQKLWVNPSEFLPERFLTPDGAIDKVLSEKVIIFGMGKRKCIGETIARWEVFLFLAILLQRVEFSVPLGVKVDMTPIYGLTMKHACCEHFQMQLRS
Method in brief: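 EROD fluorometric assay. Recombinant CYP1A1 microsomes (0.1 mg/mL) in 100 mM Tris-HCl pH 7.4 with 50 µM MgCl₂ and 100 µM 7-ethoxyresorufin, with compound at 1, 10 or 100 µM. Preincubated 5 min at 37 °C, started with 500 µM NADPH, run 15 min at 37 °C, stopped with ice-cold acetonitrile. Resorufin read at ex 530/em 585 nm against a standard curve; no-microsome and DMSO controls.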

MDA-MB-435 = test: Antiproliferative activity against human MDA-MB-435 cell line expressing ARNT splice variant

| Compound | GI50 [1] [µM] | GI50 (MCF7) [µM] | GI50 (HCT-116) [µM] | GI50 (HT-29) [µM] | GI50 (MDA-MB-468 [2]) [µM] | GI50 (MDA-MB-468 [3]) [µM] | Activity (MDA-MB-468 [4]) | IC50 (Cytochrome P450 1A1) [µM] | GI50 (MDA-MB-435) [µM] |
| --- | --- | --- | --- | --- | --- | --- | --- | --- | --- |
| Nc1ccc(-c2coc3ccc(F)cc3c2=O)cc1 | 50 | 8.8 | 8.5 | 6.1 | 4.8 | – | – | – | – |
| COc1ccc(-c2coc3c(F)cccc3c2=O)cc1OC | 50 | 75.5 | 67.8 | 88 | 41.9 | < 1 | Active | – | – |
| COc1ccc(-c2coc3cc(F)ccc3c2=O)cc1OC | 50 | 90.6 | 80.2 | 87 | 58.9 | < 1 | Active | < 100 | – |
| COc1cccc(-c2coc3ccccc3c2=O)c1 | 50 | > 100 | > 100 | 88 | 29 | < 1 | – | – | – |
| COc1ccc(-c2coc3ccccc3c2=O)cc1OC | 50 | 88.1 | > 100 | > 100 | 66.5 | < 1 | – | – | – |
| Nc1ccc(-c2coc3ccccc3c2=O)cc1 | 50 | 64.9 | 17.3 | 8.1 | 6 | – | – | – | – |
| O=c1c(-c2cccc([N+](=O)[O-])c2)coc2ccccc12 | 50 | – | – | – | – | – | – | – | – |
| COc1ccc(-c2coc3ccc(F)cc3c2=O)cc1 | 50 | – | – | – | – | – | – | < 100 | – |
| COc1ccc(-c2coc3c(F)c(F)ccc3c2=O)cc1OC | 50 | 47.2 | 26 | 31.7 | 21.6 | < 1 | – | – | – |
| O=c1c(-c2ccc3c(c2)OCO3)coc2ccc(F)cc12 | 50 | 60 | – | – | 1.5 | 2 | – | – | – |
| Cc1cc(-c2nc3cc(F)ccc3s2)ccc1N | – | < 0.0001 | 16 | 63 | < 0.0001 | – | – | – | – |
| COc1ccc(-c2coc3c(F)cc(F)cc3c2=O)cc1OC | 50 | 46.7 | 8.1 | 7.2 | 6.3 | – | – | – | > 30 |
| Nc1ccc(-c2coc3cc(F)ccc3c2=O)cc1 | 50 | 7.9 | 7.2 | 8.6 | 6.4 | – | – | – | – |
| COc1ccc(-c2coc3cc(F)c(F)cc3c2=O)cc1OC | 50 | 41.5 | 39.7 | 22.6 | 17.2 | – | – | – | > 30 |
| COc1ccc(-c2nc3cc(F)ccc3s2)cc1OC | – | 0.008 | 5.4 | 2.6 | < 0.0001 | – | – | – | – |
| COc1ccc(-c2coc3ccc(F)cc3c2=O)cc1OC | 50 | 93.1 | 65.3 | 88.2 | 0.9 | < 1 | – | < 100 | > 30 |
| O=c1c(-c2ccc(Br)cc2)coc2ccccc12 | 50 | – | – | – | – | – | – | – | – |
| COc1ccc(-c2coc3cc(F)ccc3c2=O)cc1 | 50 | 43.8 | 8.5 | 17.6 | 9.9 | – | – | – | > 30 |
| O=c1c(-c2ccc(Cl)cc2)coc2ccccc12 | 50 | – | – | – | – | – | – | – | – |
